ChEMBL document CHEMBL1132111, “Design and synthesis of novel alpha(1)(a) adrenoceptor-selective antagonists. 4. Structure-activity relationship in the dihydropyrimidine series” (J Med Chem, 1999)
Values joined by “and” are separate entries in the source; they are usually repeats but may differ in a detail not shown here. Equal values may be shown once.

Assays:
[1] = biological target: T1, Alpha-1D adrenergic receptor (Homo sapiens, UniProt P25100); assay: Binding affinity against Alpha-1D adrenergic receptor (recombinant human receptor) using [3H]-prazosin.
T1 sequence (P25100 whole entry): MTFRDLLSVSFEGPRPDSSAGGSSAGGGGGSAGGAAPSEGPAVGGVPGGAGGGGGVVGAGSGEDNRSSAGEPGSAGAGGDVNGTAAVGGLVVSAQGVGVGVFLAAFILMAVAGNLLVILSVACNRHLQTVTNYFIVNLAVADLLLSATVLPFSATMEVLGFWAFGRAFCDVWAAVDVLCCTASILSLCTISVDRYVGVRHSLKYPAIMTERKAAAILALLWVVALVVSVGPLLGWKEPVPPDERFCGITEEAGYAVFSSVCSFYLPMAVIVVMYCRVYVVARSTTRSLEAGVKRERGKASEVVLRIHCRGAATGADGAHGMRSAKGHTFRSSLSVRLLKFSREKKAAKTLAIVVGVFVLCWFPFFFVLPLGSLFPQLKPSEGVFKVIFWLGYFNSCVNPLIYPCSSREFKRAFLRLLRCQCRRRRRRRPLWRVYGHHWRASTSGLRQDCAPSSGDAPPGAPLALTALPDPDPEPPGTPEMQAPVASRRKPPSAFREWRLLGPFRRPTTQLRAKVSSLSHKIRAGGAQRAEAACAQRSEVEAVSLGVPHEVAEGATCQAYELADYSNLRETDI

[2] = biological target: T2, Alpha-1B adrenergic receptor (Homo sapiens, UniProt P35368); assay: Binding affinity against Alpha-1B adrenergic receptor (recombinant human receptor) using [3H]prazosin.
T2 sequence (P35368 whole entry): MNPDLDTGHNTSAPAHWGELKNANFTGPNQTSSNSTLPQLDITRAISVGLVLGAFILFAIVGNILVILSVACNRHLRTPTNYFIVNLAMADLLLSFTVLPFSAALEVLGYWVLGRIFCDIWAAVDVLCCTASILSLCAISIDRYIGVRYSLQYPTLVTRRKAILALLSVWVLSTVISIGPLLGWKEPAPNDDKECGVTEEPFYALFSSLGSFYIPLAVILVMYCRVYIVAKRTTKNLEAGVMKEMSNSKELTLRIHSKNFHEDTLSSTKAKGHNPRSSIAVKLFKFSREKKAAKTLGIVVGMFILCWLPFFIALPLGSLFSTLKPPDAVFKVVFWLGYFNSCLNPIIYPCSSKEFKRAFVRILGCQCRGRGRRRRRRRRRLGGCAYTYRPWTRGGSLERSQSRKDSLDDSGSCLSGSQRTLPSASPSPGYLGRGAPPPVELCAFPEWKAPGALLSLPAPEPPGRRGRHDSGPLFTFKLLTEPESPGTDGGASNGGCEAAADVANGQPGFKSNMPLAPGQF

[3] = Selectivity against alpha-1a receptor over alpha-2a,b,c adrenoceptors
Outline: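 Binding affinities (Ki, nM) measured at recombinant human α1a and α2a, α2b and α2c adrenoceptors; fold selectivity expressed as the ratio of α2 subtype Ki to α1a Ki.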

[4] = biological target: T3, Alpha-1A adrenergic receptor (Homo sapiens, UniProt P35348); assay: Binding affinity against Alpha-1A adrenergic receptor (recombinant human receptor) using [3H]prazosin.
T3 sequence (P35348 whole entry): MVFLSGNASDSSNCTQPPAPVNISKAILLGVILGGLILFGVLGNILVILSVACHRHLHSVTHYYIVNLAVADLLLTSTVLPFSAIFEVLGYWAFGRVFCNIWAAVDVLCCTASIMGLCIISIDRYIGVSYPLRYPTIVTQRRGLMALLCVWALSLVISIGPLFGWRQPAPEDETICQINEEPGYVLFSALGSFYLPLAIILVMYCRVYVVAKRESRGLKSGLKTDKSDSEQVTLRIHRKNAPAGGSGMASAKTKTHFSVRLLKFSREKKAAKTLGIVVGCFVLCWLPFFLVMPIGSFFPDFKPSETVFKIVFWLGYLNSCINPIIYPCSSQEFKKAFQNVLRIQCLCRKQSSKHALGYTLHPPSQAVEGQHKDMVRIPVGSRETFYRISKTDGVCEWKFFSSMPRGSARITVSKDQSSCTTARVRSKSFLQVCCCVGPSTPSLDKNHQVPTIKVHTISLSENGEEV

Rattus norvegicus [5] = assay: Area under curve at a peroral dose of 3 mg/kg in rat; format: ADME, organism-based; design: dose 3 mg/kg, route oral; conditions: in vivo, po
Outline: (§1)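 Each compound dosed once intravenously at 1 mg/kg and orally at 3 mg/kg. Exposure read as plasma area under the concentration-time curve, reported in µmol min/L.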

Rattus norvegicus [6] = assay: Area under curve at an iv dose of 1 mg/kg in rat; format: ADME, organism-based; design: dose 1 mg/kg, route intravenous; conditions: in vivo; outline: as §1
[7] = Plasma half life in dog; format: ADME, organism-based, Canis lupus familiaris
[8] = Plasma half life in rat; format: ADME, organism-based
[9] = Bioavailability in dog; format: ADME, organism-based, Canis lupus familiaris; conditions: in vivo
[10] = Bioavailability in rat; format: ADME, organism-based; conditions: in vivo
Rattus norvegicus [11] = species: Rattus norvegicus; assay: Antagonistic activity inhibiting phenylephrine induced contractions in isolated rat prostate.; format: functional, Prostate gland
[12] = biological target: T1, Alpha-1D adrenergic receptor; assay: Binding affinity against isolated human aorta using [3H]- prazosin.; format: tissue-based
[13] = biological target: T3, Alpha-1A adrenergic receptor; assay: Binding affinity against isolated human prostate using [3H]- prazosin.; format: tissue-based, Prostate gland
[14] = biological target: T4, Alpha-1A adrenergic receptor (Rattus norvegicus, UniProt P43140); assay: Binding affinity against isolated rat prostate using [3H]- prazosin.; format: tissue-based, Prostate gland
T4 sequence (P43140 whole entry): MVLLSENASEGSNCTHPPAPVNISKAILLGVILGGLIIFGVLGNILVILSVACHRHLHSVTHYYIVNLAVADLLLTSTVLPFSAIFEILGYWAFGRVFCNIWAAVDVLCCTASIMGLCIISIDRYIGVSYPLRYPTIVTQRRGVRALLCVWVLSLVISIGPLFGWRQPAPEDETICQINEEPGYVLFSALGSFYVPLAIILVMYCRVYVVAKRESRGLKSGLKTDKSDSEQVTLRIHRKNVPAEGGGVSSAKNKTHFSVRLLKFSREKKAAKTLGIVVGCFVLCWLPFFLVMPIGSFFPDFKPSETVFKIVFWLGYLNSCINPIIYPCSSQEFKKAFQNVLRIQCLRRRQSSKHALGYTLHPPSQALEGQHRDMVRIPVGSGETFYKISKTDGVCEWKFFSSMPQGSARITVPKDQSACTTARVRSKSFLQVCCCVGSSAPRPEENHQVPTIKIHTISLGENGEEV

Canis familiaris [15] = assay: Area under curve at a peroral dose of 3 mg/kg in dog; format: ADME, organism-based, Canis lupus familiaris; design: dose 3 mg/kg, route oral; conditions: in vivo, po; outline: as §1
Canis familiaris [16] = assay: Area under curve at an iv dose of 1 mg/kg in dog; format: ADME, organism-based, Canis lupus familiaris; design: dose 1 mg/kg, route intravenous; conditions: in vivo; outline: as §1
[17] = Bioavailability in dog(iv: 1 mg/kg); format: ADME, organism-based, Canis lupus familiaris; conditions: in vivo
[18] = Selectivity for alpha-1a receptor against rat L-type calcium channel by [3H]nitrendipine binding

SMILES | Ki [1] | Ki [2] | Fold selective [3] | Ki [4] | further results
COC(=O)C1=C(C)N=C(C)N(CCCCCN2CCC(C(=O)OC)(c3ccccc3)CC2)C1c1ccc(F)c(F)c1 (centres undefined) | 550 nM and 180 nM | 700 nM and 190 nM |  |  | 
COC(=O)C1=C(C)N=C(C)N(CCCCCN2CCN(c3ccccc3C(=O)OC)CC2)C1c1ccc(F)c(F)c1 (centres undefined) | 79 nM | 34 nM | > 100 | 0.5 nM | 
COC(=O)C1=C(C)N=C(C)N(CCCCCN2CCN(c3ccccc3C(N)=O)CC2)C1c1ccc(F)c(F)c1 (centres undefined) | 580 nM | 240 nM |  | 0.6 nM | AUC (Rattus norvegicus [5]): 4 uM min l-1; AUC (Rattus norvegicus [6]): 5 uM min l-1; half-life [7]: 4 h; half-life [8]: 2.1 h; bioavailability [9]: < 10%; bioavailability [10]: 21%; Kb (Rattus norvegicus [11]): 7 nM
COC(=O)C1(c2ccccc2)CCN(CCCCCN2C(C)=NC(C)=C(C(N)=O)C2c2ccc(F)cc2F)CC1 (centres undefined) | 690 nM | 410 nM | < 10 | 4.2 nM | 
COC(=O)C1=C(C)N=C(C)N(CCCCCN2CCC(C(=O)OC)(c3ccccc3)CC2)C1c1ccc(F)cc1F (centres undefined) | 700 nM | 160 nM | > 1000 | 0.5 nM | 
COC(=O)C1=C(C)NC(=O)N(CCCCCN2CCC(C(=O)OC)(c3ccccc3)CC2)C1c1ccc(F)c(F)c1 (centres undefined) |  |  | > 1000 |  | 
COC(=O)C1=C(C)N=C(C)N(CCCCN2CCC(C(=O)OC)(c3ccccc3)CC2)C1c1ccc(F)c(F)c1 (centres undefined) | 610 nM | 440 nM | < 80 | 3.6 nM | 
COC(=O)C1=C(C)N=C(C)N(Cc2cccc(CN3CCC(C(=O)OC)(c4ccccc4)CC3)c2)C1c1ccc(F)c(F)c1 (centres undefined) | 570 nM | 320 nM | > 130 | 6.8 nM | 
COC(=O)C1=C(C)N=C(C)N(CCC[C@H](C)CN2CCC(C(=O)OC)(c3ccccc3)CC2)C1c1ccc(F)c(F)c1 (single isomer, unassigned; (+)) | 910 nM | 430 nM | < 50 | 1.6 nM | 
CNC(=O)C1=C(C)N=C(C)N(CCCCCN2CCC(C(=O)OC)(c3ccccc3)CC2)C1c1ccc(F)cc1F (centres undefined) | 1900 nM | 870 nM | < 80 | 14 nM | 
COC(=O)C1=C(C)N=C(C)N(CCCCCN2CCC(c3ccccc3C(F)(F)F)CC2)C1c1ccc(F)c(F)c1 (centres undefined) | 1100 nM | 500 nM |  | 1.1 nM | Selectivity [18]: < 100

Second part, led by results:

Ki [1] | Ki [2] | Fold selective [3] | Ki [4] | SMILES | further results
1100 nM | 480 nM | > 120 | 1.2 nM | COC(=O)C1=C(C)N=C(C)N(CCC[C@H](C)CN2CCC(C#N)(c3ccccc3)CC2)C1c1ccc(F)c(F)c1 (some centres undefined) | 
680 nM | 400 nM | > 4000 | 0.4 nM | COCC1=C(C(=O)OC)C(c2ccc(F)c(F)c2)N(CCCCCN2CCC(C#N)(c3ccccc3)CC2)C(C)=N1 (centres undefined) | 
1700 nM | 810 nM | < 100 | 3.5 nM | COC(=O)C1=C(C)N=C(C)N(CCC[C@H](C)CN2CCN(c3ccccc3C(N)=O)CC2)C1c1ccc(F)c(F)c1 (some centres undefined) | 
220 nM | 93 nM | > 300 | 0.4 nM | COC(=O)C1=C(C)N=C(C)N(CCCCCN2CCC(c3ccccc3)CC2)C1c1ccc(F)c(F)c1 (centres undefined) | 
180 nM | 100 nM |  | 0.4 nM | COC(=O)C1=C(C)N=C(C)N(CCCCCN2CCC(c3ccccc3)(c3ccccc3)CC2)C1c1ccc(F)c(F)c1 (centres undefined) | Ki [12]: 110 nM; Ki [13]: 0.33 nM; Ki [14]: 0.97 nM; Kb (Rattus norvegicus [11]): 60 nM
440 nM | 250 nM |  | 0.1 nM | COC(=O)C1=C(C)N=C(C)N(CCCCCN2CCC(c3ccc(C)cc3)(c3ccccc3C)CC2)C1c1ccc(F)c(F)c1 (centres undefined) | AUC (Canis familiaris [15]): 8 uM min l-1; AUC (Rattus norvegicus [5]): 21 uM min l-1; AUC (Canis familiaris [16]): 11 uM min l-1; AUC (Rattus norvegicus [6]): 35 uM min l-1; half-life [7]: 0.5 h; half-life [8]: 4.7 h; bioavailability [17]: 8%; bioavailability [10]: 17%; Kb (Rattus norvegicus [11]): 27 nM
65 nM | 67 nM | < 100 | 0.4 nM | COC(=O)C1=C(C)N=C(C)N(CCCCCN2CCN(c3ccccc3OC)CC2)C1c1ccc(F)c(F)c1 (centres undefined) | 
1100 nM | 490 nM | > 300 | 1 nM | COC(=O)C1=C(C)N=C(C)N(CCCCCN2CCC(C#N)(c3ccccc3)CC2)C1c1ccc(F)c(F)c1 (centres undefined) | 
120 nM | 140 nM | > 100 | 0.3 nM | COC(=O)C1=C(C)N=C(C)N(CCCCCN2CCC(c3ccccc3OC)CC2)C1c1ccc(F)c(F)c1 (centres undefined) | 
1600 nM | 1700 nM | < 10 | 22 nM | COC(=O)C1=C(C)N=C(C)N(CCC[C@@H](C)CN2CCC(C#N)(c3ccccc3)CC2)C1c1ccc(F)c(F)c1 (some centres undefined) | 
1700 nM | 1500 nM | < 10 | 20 nM | COC(=O)C1=C(C)N=C(C)N(CCC[C@@H](C)CN2CCN(c3ccccc3C(N)=O)CC2)C1c1ccc(F)c(F)c1 (single isomer, unassigned; (+)) | 
480 nM | 310 nM | > 700 | 0.4 nM | COCC1=NC(C)=C(C(=O)OC)C(c2ccc(F)c(F)c2)N1CCCCCN1CCC(C#N)(c2ccccc2)CC1 (centres undefined) | 
